Source: ChEMBL document CHEMBL1817578, “2-({6-[(3R)-3-amino-3-methylpiperidine-1-yl]-1,3-dimethyl-2,4-dioxo-1,2,3,4-tetrahydro-5H-pyrrolo[3,2-d]pyrimidine-5-yl}methyl)-4-fluorobenzonitrile (DSR-12727): a potent, orally active dipeptidyl peptidase IV inhibitor without mechanism-based inactivation of CYP3A” (Bioorg Med Chem, 2011)
Activity calls are given as the source filed them. The calls are words filed in the database; no cut-off is given here.

Experiments:
[1] = target: Dipeptidyl peptidase 9 (Homo sapiens, UniProt Q86TI2); assay: Inhibition of DPP9
[2] = target: T1, Prolyl endopeptidase FAP (Homo sapiens, UniProt Q12884); assay: Inhibition of FAPalpha
T1 sequence (Q12884 whole entry): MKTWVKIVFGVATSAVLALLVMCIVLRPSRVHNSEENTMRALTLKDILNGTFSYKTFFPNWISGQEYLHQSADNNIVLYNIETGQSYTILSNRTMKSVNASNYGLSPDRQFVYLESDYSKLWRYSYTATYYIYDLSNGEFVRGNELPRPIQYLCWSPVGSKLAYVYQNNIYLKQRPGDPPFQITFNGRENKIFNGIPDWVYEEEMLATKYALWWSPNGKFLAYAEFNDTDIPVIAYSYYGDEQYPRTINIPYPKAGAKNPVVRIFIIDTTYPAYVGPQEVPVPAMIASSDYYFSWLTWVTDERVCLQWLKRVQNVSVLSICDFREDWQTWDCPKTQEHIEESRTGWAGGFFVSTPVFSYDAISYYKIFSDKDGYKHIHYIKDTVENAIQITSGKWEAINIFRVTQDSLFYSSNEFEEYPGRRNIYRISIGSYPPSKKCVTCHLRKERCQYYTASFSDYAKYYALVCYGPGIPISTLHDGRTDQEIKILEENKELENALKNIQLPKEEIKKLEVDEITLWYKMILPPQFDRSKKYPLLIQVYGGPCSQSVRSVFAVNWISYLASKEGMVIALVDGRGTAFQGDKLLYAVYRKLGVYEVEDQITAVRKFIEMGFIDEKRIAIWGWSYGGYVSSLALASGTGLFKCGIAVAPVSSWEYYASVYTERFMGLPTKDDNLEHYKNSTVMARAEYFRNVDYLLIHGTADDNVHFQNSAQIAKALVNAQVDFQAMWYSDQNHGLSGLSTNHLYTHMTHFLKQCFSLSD

[3] = target: Xaa-Pro aminopeptidase 2 (Homo sapiens, UniProt O43895); assay: Inhibition of aminopeptidase P
[4] = target: T2, Muscarinic acetylcholine receptor M1 (Homo sapiens, UniProt P11229); assay: Binding affinity to muscarinic receptor 1
T2 sequence (P11229 whole entry): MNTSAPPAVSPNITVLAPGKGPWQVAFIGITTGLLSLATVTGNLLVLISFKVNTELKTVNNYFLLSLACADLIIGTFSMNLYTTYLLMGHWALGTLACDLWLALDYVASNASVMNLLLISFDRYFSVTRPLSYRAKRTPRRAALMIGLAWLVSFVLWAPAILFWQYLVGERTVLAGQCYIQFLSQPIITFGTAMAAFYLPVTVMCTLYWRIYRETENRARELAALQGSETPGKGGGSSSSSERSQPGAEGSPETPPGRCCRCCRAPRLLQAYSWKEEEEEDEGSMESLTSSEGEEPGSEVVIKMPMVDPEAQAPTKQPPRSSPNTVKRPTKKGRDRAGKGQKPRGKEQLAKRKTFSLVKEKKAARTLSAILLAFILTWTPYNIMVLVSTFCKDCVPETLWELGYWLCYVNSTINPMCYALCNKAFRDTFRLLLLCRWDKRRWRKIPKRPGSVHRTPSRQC

[5] = target: T3, Muscarinic acetylcholine receptor M4 (Homo sapiens, UniProt P08173); assay: Binding affinity to muscarinic receptor 4
T3 sequence (P08173 whole entry): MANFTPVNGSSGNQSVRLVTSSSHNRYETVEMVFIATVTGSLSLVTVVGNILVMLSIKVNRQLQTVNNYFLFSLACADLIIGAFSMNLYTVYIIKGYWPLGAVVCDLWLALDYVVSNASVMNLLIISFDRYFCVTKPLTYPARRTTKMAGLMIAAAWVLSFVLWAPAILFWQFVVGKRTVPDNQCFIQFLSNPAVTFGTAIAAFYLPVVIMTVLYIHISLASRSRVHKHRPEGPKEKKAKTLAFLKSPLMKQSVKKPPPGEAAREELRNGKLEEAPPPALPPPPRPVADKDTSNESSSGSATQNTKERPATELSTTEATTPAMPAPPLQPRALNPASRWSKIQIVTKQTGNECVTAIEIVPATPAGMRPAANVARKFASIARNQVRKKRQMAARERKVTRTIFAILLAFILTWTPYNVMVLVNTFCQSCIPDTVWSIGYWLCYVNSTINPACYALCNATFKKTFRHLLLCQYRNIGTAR

[6] = target: T4, Cytochrome P450 2C8 (Homo sapiens, UniProt P10632); assay: Inhibition of CYP2C8; type: ADME
T4 sequence (P10632 whole entry): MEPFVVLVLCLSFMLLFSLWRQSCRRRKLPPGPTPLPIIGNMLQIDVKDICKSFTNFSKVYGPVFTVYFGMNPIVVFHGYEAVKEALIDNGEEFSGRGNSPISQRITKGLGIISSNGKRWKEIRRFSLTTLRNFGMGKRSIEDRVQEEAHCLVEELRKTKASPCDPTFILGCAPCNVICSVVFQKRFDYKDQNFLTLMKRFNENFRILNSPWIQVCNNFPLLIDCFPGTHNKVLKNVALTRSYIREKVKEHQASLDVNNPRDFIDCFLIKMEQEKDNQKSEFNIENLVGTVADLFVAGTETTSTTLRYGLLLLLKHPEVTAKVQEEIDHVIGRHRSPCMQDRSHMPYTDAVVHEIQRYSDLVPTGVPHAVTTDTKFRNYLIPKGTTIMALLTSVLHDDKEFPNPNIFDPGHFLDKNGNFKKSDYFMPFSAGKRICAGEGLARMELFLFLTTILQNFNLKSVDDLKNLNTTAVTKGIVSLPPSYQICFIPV

[7] = target: Cytochrome P450 2D6 (Homo sapiens, UniProt P10635); assay: Inhibition of CYP2D6; type: ADME
[8] = Half life in rat at 1 mg/kg, iv; type: ADME, organism-based; design: dose 1 mg/kg, route intravenous; conditions: in vivo
[9] = Volume of distribution at steady state in dog at 1 mg/kg, iv; type: ADME, organism-based, Canis lupus familiaris; design: dose 1 mg/kg, route intravenous; conditions: in vivo, read-out: Vdss
[10] = Oral bioavailability in dog at 3 mg/kg, po; type: ADME, organism-based, Canis lupus familiaris; conditions: in vivo
[11] = Oral bioavailability in monkey at 3 mg/kg, po; type: ADME, organism-based, Macaca mulatta; conditions: rhesus monkey, in vivo
[12] = Plasma protein binding in rat; type: ADME, cell-free; conditions: read-out: PPB (converted)
[13] = Plasma protein binding in dog; type: ADME, cell-free, Canis lupus familiaris; conditions: read-out: PPB (converted)
[14] = Plasma protein binding in monkey; type: ADME, cell-free, Macaca mulatta; conditions: rhesus monkey, read-out: PPB (converted)
[15] = test system: Rattus norvegicus; assay: In vivo inhibition of DPP4 in Zucker fatty rat plasma assessed as AMC production at 3 mg/kg, po after 3 hrs by fluorescence microplate reader analysis; type: functional, organism-based; design: dose 3 mg/kg
Outline: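 Male Zucker fatty rats, 9 weeks old, fasted 24 h and kept fasted to 12 h post-dose; test compound solution given by oral gavage at 1.0 or 3.0 mg/kg. Blood sampled at -0.5 h and 0.25–24 h. Plasma DPP-4 measured as AMC release from Gly-Pro-MCA (100 µmol/L working solution), pH 7.8 HEPES buffer, Ex 380/Em 460 nm for 3 min, AMC calibration, duplicates; n = 4–5.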

[16] = Solubility of the compound in buffered water at pH 1.2 to 6.8; type: physicochemical
Outline: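 Free amine form dissolved in buffered water at pH 1.2, 5.5 and 6.8.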

[17] = Toxicity in rat assessed as organ toxicity after 2 weeks repeated dosage; type: organism-based; conditions: in vivo
Outline: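 2-week repeated-dose toxicity study; rats n = 5 per sex, monkeys n = 1 per sex.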

Chain of Cytochrome P450 2D6 (P10635 whole entry): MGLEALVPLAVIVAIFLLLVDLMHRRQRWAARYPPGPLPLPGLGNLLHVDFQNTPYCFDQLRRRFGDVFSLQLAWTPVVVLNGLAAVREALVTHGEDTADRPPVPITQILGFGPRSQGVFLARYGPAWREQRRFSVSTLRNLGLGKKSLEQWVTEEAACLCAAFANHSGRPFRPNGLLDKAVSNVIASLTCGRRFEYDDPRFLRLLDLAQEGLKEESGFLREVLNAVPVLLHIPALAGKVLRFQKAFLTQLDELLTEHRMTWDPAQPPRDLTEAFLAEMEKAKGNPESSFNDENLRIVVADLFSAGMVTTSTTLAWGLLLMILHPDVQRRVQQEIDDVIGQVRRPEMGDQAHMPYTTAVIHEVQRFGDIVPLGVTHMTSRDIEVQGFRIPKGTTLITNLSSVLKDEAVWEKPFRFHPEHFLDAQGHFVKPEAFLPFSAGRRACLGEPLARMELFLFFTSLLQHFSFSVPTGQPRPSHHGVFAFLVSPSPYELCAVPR
Chain of Xaa-Pro aminopeptidase 2 (O43895 whole entry): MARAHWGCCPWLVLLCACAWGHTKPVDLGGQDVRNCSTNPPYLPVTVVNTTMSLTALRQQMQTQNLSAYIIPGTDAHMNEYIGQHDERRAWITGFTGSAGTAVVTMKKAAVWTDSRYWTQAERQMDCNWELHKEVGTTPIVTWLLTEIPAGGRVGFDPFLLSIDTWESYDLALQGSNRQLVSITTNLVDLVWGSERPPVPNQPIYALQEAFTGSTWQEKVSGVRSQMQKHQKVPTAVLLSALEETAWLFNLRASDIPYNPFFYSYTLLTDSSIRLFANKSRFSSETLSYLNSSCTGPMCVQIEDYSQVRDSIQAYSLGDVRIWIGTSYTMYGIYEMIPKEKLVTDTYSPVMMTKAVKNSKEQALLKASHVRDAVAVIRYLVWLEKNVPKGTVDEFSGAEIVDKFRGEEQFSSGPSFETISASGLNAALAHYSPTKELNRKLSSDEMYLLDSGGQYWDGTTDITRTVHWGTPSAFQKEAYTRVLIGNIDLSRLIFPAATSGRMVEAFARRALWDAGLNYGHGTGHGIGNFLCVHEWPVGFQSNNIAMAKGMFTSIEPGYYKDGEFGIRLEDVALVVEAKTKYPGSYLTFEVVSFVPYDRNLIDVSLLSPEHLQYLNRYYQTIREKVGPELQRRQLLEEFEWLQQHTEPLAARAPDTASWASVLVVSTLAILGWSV
Chain of Dipeptidyl peptidase 9 (Q86TI2 whole entry): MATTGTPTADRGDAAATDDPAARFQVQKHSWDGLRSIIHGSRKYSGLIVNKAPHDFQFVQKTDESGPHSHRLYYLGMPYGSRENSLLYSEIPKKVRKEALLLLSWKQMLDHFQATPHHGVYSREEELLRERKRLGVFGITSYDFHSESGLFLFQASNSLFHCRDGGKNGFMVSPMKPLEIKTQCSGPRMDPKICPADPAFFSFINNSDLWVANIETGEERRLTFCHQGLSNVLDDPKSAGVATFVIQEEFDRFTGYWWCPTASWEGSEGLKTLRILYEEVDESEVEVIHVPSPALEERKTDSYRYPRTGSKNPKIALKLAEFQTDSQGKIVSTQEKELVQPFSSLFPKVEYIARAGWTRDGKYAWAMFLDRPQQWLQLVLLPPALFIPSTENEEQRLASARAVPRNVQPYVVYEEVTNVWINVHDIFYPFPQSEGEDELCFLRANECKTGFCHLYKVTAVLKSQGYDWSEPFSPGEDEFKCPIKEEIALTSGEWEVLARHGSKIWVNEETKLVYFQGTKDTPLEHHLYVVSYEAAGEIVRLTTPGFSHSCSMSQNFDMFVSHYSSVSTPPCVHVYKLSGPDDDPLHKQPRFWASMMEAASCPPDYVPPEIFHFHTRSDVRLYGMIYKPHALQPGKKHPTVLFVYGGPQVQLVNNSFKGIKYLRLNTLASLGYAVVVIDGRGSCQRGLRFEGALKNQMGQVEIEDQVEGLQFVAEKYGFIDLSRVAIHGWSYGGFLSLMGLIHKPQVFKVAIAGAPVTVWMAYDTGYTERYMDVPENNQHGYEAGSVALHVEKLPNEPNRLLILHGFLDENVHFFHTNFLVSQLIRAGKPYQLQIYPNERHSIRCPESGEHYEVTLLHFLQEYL

IC50 [1]: > 50 µM
IC50 [2]: > 50 µM
IC50 [3]: > 50 µM
IC50 [4]: > 10 µM
IC50 [5]: > 10 µM
IC50 [6]: > 50 µM
IC50 [7]: 38 µM
half-life [8]: 4.1 h
Vd [9]: 5.8 L/kg
bioavailability [10]: 91%
bioavailability [11]: 38%
fraction unbound [12]: 0.22
fraction unbound [13]: 0.41
fraction unbound [14]: 0.31
solubility [16]: > 1000 µg/mL
Compound: Cn1c(=O)c2c(cc(N3CCC[C@@](C)(N)C3)n2Cc2cc(F)ccc2C#N)n(C)c1=O
inhibition [15]: Active
NOAEL at 336 h [17]: 60 mg/kg/day
